In ChEMBL document CHEMBL3864175, “Sulfonamides as Selective NaV1.7 Inhibitors: Optimizing Potency and Pharmacokinetics to Enable in Vivo Target Engagement” (ACS Med Chem Lett, 2016):

Assays:
Mus musculus = assay: Antipruritic activity in histamine-induced scratching C57BL/6 mouse model assessed as reduction in scratching bouts administered orally 120 mins prior to histamine challenge measured after 30 mins relative to vehicle-treated control; type: functional
Procedure, shortened: (§1)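 Male C57BL/6 mice dosed orally 120 min before intradermal histamine. Scratching bouts counted over 30 min and compared with vehicle by one-way ANOVA with Dunnett's test. Total and unbound plasma levels taken 30 min after histamine.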

[1] = Clearance in rat at 0.5 mg/kg, iv by LC-MS/MS analysis; type: ADME, organism-based; conditions: in vivo
Procedure, shortened: (§2)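 Male rats, n = 2 per group, dosed intravenously at 0.5 mg/kg as a solution in 100% DMSO. Unbound clearance is derived from total clearance.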

[2] = biological target: Sodium channel protein type 4 subunit alpha (Homo sapiens, UniProt P35499); assay: Inhibition of 20% inactivated human Nav1.4 expressed in HEK293 cells assessed as inhibition of peak inward current by whole cell patch clamp method; type: cell-based
Sodium channel protein type 4 subunit alpha, sequence (P35499 whole entry): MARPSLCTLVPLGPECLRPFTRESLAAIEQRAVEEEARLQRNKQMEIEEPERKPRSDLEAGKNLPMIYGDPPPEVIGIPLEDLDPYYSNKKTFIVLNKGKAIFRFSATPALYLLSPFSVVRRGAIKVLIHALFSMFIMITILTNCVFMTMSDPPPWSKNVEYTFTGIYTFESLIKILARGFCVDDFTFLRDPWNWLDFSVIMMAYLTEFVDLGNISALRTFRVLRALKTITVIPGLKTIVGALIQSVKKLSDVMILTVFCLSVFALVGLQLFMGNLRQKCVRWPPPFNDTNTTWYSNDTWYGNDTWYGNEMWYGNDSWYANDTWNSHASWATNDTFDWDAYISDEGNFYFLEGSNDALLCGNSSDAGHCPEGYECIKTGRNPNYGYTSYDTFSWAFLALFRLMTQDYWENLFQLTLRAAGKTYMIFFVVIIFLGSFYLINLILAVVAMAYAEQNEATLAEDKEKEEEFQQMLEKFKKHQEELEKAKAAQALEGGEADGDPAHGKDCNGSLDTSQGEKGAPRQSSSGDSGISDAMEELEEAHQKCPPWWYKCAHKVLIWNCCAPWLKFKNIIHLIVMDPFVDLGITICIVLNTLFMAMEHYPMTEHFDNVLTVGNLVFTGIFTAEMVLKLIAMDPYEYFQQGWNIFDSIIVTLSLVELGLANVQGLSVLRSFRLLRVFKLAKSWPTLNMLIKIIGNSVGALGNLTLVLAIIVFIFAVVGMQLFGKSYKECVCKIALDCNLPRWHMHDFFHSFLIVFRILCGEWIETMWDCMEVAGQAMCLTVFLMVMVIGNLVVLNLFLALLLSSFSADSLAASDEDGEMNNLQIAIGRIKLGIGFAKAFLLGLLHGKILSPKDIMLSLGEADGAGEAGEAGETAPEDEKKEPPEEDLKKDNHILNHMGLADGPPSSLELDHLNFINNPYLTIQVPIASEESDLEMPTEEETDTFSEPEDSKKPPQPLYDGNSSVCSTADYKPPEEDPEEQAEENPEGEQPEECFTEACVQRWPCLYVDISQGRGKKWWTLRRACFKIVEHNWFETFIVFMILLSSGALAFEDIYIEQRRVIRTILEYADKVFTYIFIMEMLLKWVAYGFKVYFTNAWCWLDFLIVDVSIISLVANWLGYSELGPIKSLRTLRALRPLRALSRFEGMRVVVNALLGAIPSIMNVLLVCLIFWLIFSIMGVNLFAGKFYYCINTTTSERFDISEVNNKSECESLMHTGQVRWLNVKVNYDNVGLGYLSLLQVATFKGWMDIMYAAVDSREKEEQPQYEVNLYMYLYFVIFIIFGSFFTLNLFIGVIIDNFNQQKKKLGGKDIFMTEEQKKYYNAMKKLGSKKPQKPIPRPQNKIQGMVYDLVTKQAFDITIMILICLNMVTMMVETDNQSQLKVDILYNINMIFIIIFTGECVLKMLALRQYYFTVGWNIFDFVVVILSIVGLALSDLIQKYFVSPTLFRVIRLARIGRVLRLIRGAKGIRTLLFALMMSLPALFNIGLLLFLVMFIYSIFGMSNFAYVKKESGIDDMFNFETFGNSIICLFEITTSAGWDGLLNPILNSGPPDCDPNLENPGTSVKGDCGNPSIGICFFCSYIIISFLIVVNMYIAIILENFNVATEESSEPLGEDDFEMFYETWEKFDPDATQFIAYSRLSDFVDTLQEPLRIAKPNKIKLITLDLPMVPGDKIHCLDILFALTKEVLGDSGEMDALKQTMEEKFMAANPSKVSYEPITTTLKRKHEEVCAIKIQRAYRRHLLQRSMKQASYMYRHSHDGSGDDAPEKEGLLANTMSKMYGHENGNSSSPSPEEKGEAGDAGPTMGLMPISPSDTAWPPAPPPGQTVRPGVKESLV

[3] = Dissociation constant, pKa of the compound at pH 1.7 to 11.2 by capillary electrophoresis method; type: physicochemical
Procedure, shortened: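 pKa values calculated from capillary electrophoresis data collected over pH 1.7 to 11.2.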

[4] = Unbound clearance in rat at 0.5 mg/kg, iv by LC-MS/MS analysis; type: ADME, organism-based; conditions: in vivo; procedure, shortened: as §2
[5] = Drug excretion in bile duct cannulated Sprague-Dawley rat urine assessed as parent compound at 1 mg/kg, iv administered through catheter measured up to 24 hrs by LC-MS/MS analysis; type: ADME, organism-based; conditions: read-out: Drug excretion
[6] = biological target: Sodium channel protein type 3 subunit alpha (Homo sapiens, UniProt Q9NY46); assay: Inhibition of 20% inactivated human Nav1.3 expressed in CHO cells assessed as inhibition of peak inward current by whole cell patch clamp method; type: cell-based
Sodium channel protein type 3 subunit alpha, sequence (Q9NY46 whole entry): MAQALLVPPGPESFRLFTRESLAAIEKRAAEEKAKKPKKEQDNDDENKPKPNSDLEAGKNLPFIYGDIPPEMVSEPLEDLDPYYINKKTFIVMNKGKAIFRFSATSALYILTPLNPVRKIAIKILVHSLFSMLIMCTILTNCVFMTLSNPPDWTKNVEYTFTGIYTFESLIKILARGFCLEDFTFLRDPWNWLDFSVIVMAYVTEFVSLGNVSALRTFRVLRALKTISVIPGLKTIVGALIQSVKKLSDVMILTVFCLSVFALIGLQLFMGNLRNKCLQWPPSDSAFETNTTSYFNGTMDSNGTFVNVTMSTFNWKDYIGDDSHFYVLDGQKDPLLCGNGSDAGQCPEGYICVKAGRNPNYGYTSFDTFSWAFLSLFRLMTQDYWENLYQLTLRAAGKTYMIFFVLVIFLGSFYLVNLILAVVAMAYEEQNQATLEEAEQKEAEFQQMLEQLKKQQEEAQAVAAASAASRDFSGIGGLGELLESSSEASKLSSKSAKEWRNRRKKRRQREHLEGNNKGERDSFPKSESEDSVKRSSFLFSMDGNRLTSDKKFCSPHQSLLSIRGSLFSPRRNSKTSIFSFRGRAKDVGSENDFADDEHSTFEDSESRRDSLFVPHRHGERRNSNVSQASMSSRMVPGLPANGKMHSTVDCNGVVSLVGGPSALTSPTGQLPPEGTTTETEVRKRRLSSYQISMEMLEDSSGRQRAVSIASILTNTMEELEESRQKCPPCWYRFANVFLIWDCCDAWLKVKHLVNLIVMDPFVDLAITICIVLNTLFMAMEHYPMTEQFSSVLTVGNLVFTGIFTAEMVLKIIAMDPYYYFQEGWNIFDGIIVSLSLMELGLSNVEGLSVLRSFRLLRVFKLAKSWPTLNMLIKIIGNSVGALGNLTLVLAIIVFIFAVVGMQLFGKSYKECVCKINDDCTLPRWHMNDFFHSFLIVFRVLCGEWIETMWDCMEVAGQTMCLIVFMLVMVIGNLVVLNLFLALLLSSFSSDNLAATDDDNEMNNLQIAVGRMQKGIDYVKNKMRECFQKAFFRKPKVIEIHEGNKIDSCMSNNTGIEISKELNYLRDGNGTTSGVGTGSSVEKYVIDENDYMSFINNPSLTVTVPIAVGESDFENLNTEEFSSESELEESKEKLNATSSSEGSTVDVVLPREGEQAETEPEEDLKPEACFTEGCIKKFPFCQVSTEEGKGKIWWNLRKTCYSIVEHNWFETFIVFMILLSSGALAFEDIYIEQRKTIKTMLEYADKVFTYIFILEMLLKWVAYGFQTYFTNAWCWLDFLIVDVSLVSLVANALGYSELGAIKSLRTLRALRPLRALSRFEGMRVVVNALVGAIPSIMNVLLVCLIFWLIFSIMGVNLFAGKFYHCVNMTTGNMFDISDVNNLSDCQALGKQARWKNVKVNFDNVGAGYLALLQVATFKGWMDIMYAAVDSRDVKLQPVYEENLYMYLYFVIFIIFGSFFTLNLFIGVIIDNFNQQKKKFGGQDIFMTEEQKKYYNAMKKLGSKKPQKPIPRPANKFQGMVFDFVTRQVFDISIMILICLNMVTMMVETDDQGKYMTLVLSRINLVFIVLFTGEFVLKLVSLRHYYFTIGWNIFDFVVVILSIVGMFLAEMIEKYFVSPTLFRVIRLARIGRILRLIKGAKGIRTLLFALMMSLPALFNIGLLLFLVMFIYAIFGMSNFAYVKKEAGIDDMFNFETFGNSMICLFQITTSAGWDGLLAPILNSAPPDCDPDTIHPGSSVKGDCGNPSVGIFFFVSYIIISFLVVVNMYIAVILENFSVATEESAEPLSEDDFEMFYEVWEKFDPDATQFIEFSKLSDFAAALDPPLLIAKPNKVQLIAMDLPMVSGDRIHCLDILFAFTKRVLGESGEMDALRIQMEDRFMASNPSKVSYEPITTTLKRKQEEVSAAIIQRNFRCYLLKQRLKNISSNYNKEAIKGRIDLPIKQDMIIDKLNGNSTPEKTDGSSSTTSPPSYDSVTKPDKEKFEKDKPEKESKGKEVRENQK

[7] = biological target: Sodium channel protein type 9 subunit alpha (Rattus norvegicus, UniProt O08562); assay: Inhibition of 20% inactivated rat Nav1.7 expressed in HEK293T cells assessed as inhibition of sodium current measured for 3 to 5 mins by whole cell voltage clamp method; type: cell-based, HEK-293T
[8] = Tmax in rat at 10 mg/kg, po by LC-MS/MS analysis; type: ADME, organism-based; conditions: in vivo
Procedure, shortened: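 Rats dosed orally at 10 mg/kg as a solution in 30% HPBCD/70% water, brought to pH 10 with KOH.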

[9] = biological target: Sodium channel protein type 10 subunit alpha (Homo sapiens, UniProt Q9Y5Y9); assay: Inhibition of 20% inactivated human Nav1.8 expressed in CHO cells assessed as inhibition of TTX-resistant current by whole cell patch clamp method; type: cell-based
[10] = Drug uptake in plasma of po dosed histamine induced C57BL/6 mouse model of scratching pretreated for 120 mins followed by histamine-challenge measured after 30 mins; type: ADME, organism-based; conditions: in vivo, 0.5 h; procedure, shortened: as §1
[11] = biological target: Voltage-gated inwardly rectifying potassium channel KCNH2 (Homo sapiens, UniProt Q12809); assay: Displacement of [3H]dofetilide from human ERG expressed in HEK293 cell membranes measured after 90 mins by TopCount scintillation counting method
Voltage-gated inwardly rectifying potassium channel KCNH2, sequence (Q12809 whole entry): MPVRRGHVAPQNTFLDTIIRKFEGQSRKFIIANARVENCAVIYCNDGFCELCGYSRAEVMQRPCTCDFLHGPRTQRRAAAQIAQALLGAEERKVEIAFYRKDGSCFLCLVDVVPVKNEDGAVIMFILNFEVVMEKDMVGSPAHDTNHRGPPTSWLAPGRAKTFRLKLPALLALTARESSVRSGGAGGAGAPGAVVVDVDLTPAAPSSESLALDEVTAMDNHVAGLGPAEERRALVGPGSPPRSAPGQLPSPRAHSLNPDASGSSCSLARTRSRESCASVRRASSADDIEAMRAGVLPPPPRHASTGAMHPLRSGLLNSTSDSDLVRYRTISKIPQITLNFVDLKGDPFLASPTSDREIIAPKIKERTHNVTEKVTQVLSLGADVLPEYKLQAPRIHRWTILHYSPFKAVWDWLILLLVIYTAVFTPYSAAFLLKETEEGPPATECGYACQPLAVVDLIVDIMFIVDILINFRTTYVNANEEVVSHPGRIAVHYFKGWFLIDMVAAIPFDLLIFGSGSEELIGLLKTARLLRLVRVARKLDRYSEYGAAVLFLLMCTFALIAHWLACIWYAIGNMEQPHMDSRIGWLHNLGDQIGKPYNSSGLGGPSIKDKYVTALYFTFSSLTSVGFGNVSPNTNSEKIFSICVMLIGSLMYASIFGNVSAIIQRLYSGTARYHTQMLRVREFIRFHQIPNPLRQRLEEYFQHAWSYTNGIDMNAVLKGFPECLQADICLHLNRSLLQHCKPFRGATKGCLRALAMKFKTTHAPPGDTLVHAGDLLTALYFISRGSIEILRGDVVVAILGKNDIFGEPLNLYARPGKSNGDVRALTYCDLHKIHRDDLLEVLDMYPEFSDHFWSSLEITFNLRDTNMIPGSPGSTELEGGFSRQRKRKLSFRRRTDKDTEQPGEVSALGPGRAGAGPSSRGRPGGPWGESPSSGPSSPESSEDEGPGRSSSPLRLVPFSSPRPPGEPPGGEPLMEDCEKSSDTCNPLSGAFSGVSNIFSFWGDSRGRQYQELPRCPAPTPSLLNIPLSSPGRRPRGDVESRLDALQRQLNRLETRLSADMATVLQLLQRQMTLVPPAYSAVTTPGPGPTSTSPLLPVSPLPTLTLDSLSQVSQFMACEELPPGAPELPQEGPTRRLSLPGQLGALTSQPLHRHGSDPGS

[12] = Oral bioavailability in dog at 1.7 mg/kg by LC-MS/MS analysis; type: ADME, organism-based, Canis lupus familiaris; conditions: in vivo
Procedure, shortened: (§3)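 Dogs given a 1.7 mg/kg oral dose as a solution in 30% HPBCD/70% water/KOH at pH = 10; plasma parameters derived from this oral dosing, with the iv dose at 0.5 mg/kg in the same vehicle.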

[13] = Half life in dog at 0.5 mg/kg, iv by LC-MS/MS analysis; type: ADME, organism-based, Canis lupus familiaris; conditions: in vivo
Procedure, shortened: (§4)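 Dogs dosed intravenously at 0.5 mg/kg in 30% HPBCD/70% water, brought to pH 10 with KOH.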

[14] = Cmax in dog at 1.7 mg/kg, po by LC-MS/MS analysis; type: ADME, organism-based, Canis lupus familiaris; set-up: dose 1.7 mg/kg, route oral; conditions: in vivo; procedure, shortened: as §3
[15] = biological target: Sodium channel protein type 9 subunit alpha (Homo sapiens, UniProt Q15858); assay: Inhibition of 20% inactivated human Nav1.7 expressed in HEK293 cells assessed as inhibition of peak inward current by whole cell patch clamp method; type: cell-based
Procedure, shortened: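 Electrophysiological block was measured with cells depolarized to a voltage that gave 20% channel inactivation, as opposed to a fully non-inactivated (closed) holding condition.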

[16] = Half life in rat at 0.5 mg/kg, iv by LC-MS/MS analysis; type: ADME, organism-based; conditions: in vivo; procedure, shortened: as §2
[17] = Apparent permeability in MDCK cells; type: ADME, cell-based, Canis lupus familiaris; conditions: dog
Procedure, shortened: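 Apparent permeability measured in parental MDCK cells.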

[18] = Volume of distribution at steady state in dog at 0.5 mg/kg, iv by LC-MS/MS analysis; type: ADME, organism-based, Canis lupus familiaris; conditions: in vivo; procedure, shortened: as §4

SMILES: COc1cc(C(F)(F)F)ccc1-c1ncnc2cc(S(=O)(=O)Nc3nccs3)ccc12
- Activity (Mus musculus): Dose-dependent effect
- clearance [1]: 9 mL/min/kg
- IC50 [2]: 17 µM
- pKa [3]: 6.5
- CL free [4]: 567 mL/min/kg
- dose excreted at 24 h [5]: 0.02%
- IC50 [6]: 21 µM
- IC50 [7]: 3.5 µM
- Tmax [8]: 1.7 h
- IC50 [9]: > 30 µM
- Drug uptake [10]: Dose-dependent effect
- Ki [11]: > 30 µM
- bioavailability [12]: 53%
- half-life [13]: 18 h
- Cmax [14]: 8 µM
- IC50 [15]: 0.14 µM
- half-life [16]: 1.9 h
- Papp [17]: 31 ×10⁻⁶ cm/s
- Vd [18]: 0.31 L/kg
